Screens deposited in PubChem BioAssay by several laboratories.
Compounds with a hit are over-represented: about 12% of the library has one in this group of screens.
CHOP inh – inhibitors of CHOP induction in ER stress response; CHO-K1 CHOP-promoter luciferase, tunicamycin-induced, 15-18 h; inhibition, % at 10 µM; 220,000 tested, 3.8% active;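 active = compounds that reduced the stress-induced luciferase reporter signal by more than about 70% of percent inhibition, limit read from the data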
Arbovirus anti – blocks arbovirus infection; 200,000 tested, 0.37% active; inhibition, % at 10 µM; arbovirus infection cell-based antiviral screen; AID 1251; in the data active = inhibition above about 30%
Wee1 stabilizer – blocks degradation of human Wee1 kinase | P30291 | HeLa Luc-Wee1K328M stability, luciferase luminescence; 100% = proteasome inhibitor MG132 effect | reporter increase, % at 5 µM | 220,000 tested, 1.2% active;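 active = activation above the mean of all tested compounds plus 3 SD, set per screening run, cut at about 8.8% in these data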;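 also: cells exposed to compound for 20 h before luminescence read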
PKD1 kinase inh – inhibitors of human PKD1 kinase; 200,000 tested, 0.056% active; Q15139; inhibition, % (test concentration not listed); AID 797; PKD1 kinase fluorescence polarization assay
L major viab – inhibitors of Leishmania major promastigote growth; Leishmania major promastigotes, resazurin fluorescence viability; inhibition, % at 10 µM; 200,000 tested, 9% active;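 also: promastigotes grown with compound for 44 hours at 28 °C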
Rad51 HR inh – Rad51 (human) homologous recombination inhibition; AID 1385; Q06609; hRad51 DNA strand exchange, fluorescence dequenching; inhibition, % at 10 µM; 200,000 tested, 0.085% active;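 active = inhibition above 40% at the single screening dose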
Target sequence (Q06609 whole entry, looked up): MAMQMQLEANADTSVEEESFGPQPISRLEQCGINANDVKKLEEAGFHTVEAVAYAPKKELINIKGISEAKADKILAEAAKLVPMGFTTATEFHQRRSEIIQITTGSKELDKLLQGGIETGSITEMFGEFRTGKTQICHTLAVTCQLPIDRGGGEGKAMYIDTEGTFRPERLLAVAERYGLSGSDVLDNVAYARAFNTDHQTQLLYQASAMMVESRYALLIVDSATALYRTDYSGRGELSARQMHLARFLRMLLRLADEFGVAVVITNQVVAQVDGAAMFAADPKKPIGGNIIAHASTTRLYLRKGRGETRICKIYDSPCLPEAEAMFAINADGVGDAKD
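material = hRad51 filaments on single-stranded DNA | reagent = Donor/quencher-labelled 47-bp dsDNA substrate | compound = 10 µM final, single point | schedule = strand-exchange reaction 15 min at room temperature | measured by = fluorescein emission 520 nm, excitation 485 nm | read-out basis = % inhibition versus plate control and blank means | benchmarks = plate controls and plate blanks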
Large screens that a line does not name were inactive. Rule as the data show it, unless noted: active = inhibition above about 50%; inactive = the rest.

O=C(CN1C(=O)c2ccccc2S1(=O)=O)Nc1ccc(S(=O)(=O)N2CCCCC2)cc1	Wee1 stabilizer 9.1, Rad51 HR inh 73
Cc1cccc(C(=O)NC(CC(=O)O)c2ccc(OC3CCCC3)cc2)c1[N+](=O)[O-] (configuration not stated)	Rad51 HR inh 44
COCCn1c(SCc2nc3scc(-c4ccc(Cl)cc4)c3c(=O)[nH]2)nnc1-c1cccc(C)c1	Arbovirus anti 32
CCn1c(-c2ccccc2)c(C(=O)CCl)c2ccccc21	CHOP inh 105, L major viab 99
CCCCc1ccc(S(=O)(=O)N2CCN(C(=O)c3ccco3)CC2)cc1	none
Cc1ccc(C)c(N(CC(=O)NN=C2CCN(C)CC2)S(=O)(=O)c2ccccc2)c1	L major viab 68
CCOc1ccccc1Cn1c(=O)oc2ccc(C)cc21	none
CC1(C)C2CC[C@]3(C)C(CC=C4[C@@H]5C[C@@](C)(CO)[C@@H](O)C[C@]56C[C@@H](OC6=O)[C@]43C)[C@@]2(C)CC[C@@H]1O (some centres not stated)	none (no result: CHOP inh, Arbovirus anti, Wee1 stabilizer, PKD1 kinase inh, L major viab)
OCCC1CN(Cc2ccc(C(F)(F)F)cc2)CCN1Cc1ccccc1 (configuration not stated)	none
Cc1ccc(S(=O)(=O)N/N=C\C=C\c2ccccc2)cc1	L major viab 83
Nc1c(C(=O)NC2CCCC2)c2nc3ccccc3nc2n1N	CHOP inh 74
Cc1ccc(/C=C/C(=O)OCC(=O)NC(C)C)o1	none
CCOC(=O)c1c(NC(=O)C2=C(C)NC(=S)NC2c2ccc(C)cc2)sc(C)c1C (configuration not stated)	CHOP inh 74, L major viab 81
O=c1[nH]c(Cc2ccccc2)nc2scc(-c3ccccc3)c12	CHOP inh 80
COc1ccc2cc3c(N)nn(C(=O)Cc4ccc(Cl)cc4)c3nc2c1	CHOP inh 83 (no result: Rad51 HR inh)
Oc1ccccc1CNc1cccc2cccnc12	none (no result: Rad51 HR inh)
CCOc1ccc(C(Nc2cccnc2)c2cc(Cl)c3cccnc3c2O)cc1 (configuration not stated)	L major viab 89
c1cnc(Sc2ccc3nnnn3n2)nc1	none
CCC(C)NC(=O)CN(c1cc(Cl)cc(Cl)c1)S(C)(=O)=O (configuration not stated)	none
NCC(O)C1CCCCCCC1 (configuration not stated)	none (no result: Arbovirus anti, Wee1 stabilizer, PKD1 kinase inh, L major viab, Rad51 HR inh)
O=C(Cc1ccc(F)cc1)N/N=C/c1ccncc1	none
CN(C)S(=O)(=O)Nc1ccc(Oc2ccccc2)cc1	L major viab 82
CN(C)c1ccc(/C=N/NC(=O)CCc2nc3ccccc3[nH]2)cc1	none (no result: Arbovirus anti, PKD1 kinase inh, L major viab)
O=C(Nc1ncc(Cl)cc1Cl)c1c(F)cccc1Cl	none
CCN(CC)S(=O)(=O)c1ccc2[nH]cc(C(=O)NCCC3=CCCCC3)c(=O)c2c1	L major viab 81
Cc1ccc(-c2sc(C(=O)NN)c(C)c2C#N)cc1	none (no result: Arbovirus anti, PKD1 kinase inh, L major viab)
Cc1cc(NC(=O)CSc2nnc(-c3ccccc3)n2C)no1	none
Cc1cc(C)nc(SCc2nnc(SCC(N)=O)o2)n1	none
CC(C)(C)c1ccc(C(=O)Nc2cccc3c(=O)[nH][nH]c(=O)c23)cc1	none (no result: Rad51 HR inh)
C=CCSC1=N/C(=C\c2ccc(C)o2)C(=O)S1	CHOP inh 71.5
CC(=O)Nc1ccc2c(c1)CCCC2	none (no result: Arbovirus anti, PKD1 kinase inh, L major viab)
Cc1ccc2nc(C3CCN(CC(=O)N4CCCCCC4)CC3)[nH]c2c1	none
Cc1ccc2cc(C)c(N3CCN(c4ccccn4)CC3)nc2c1	CHOP inh 74
CCc1ccc(OCCOCC(O)CN2CCN(Cc3ccc(Cl)cc3)CC2)cc1 (configuration not stated)	L major viab 96 (no result: Rad51 HR inh)
O=[N+]([O-])c1ccc(N/N=C/c2sc(N3CCOCC3)nc2-c2ccccc2)c(S(=O)(=O)Nc2ccc(Cl)cc2)c1	CHOP inh 86, L major viab 66
O=c1c(Cl)c(NCc2ccccc2)cnn1C12CC3CC(CC(C3)C1)C2	L major viab 93
CCCOCc1ccc(O)c2ncccc12	none (no result: Arbovirus anti, PKD1 kinase inh, L major viab, Rad51 HR inh)
COc1ccc(C2C(C#N)=C(N)Oc3c2sc2nc(C)cc(C)c32)cc1 (configuration not stated)	Wee1 stabilizer 10, L major viab 100
CN(CC(=O)Nc1ccncc1)S(=O)(=O)c1ccc(Br)cc1	none
CCCSC1=C(C#N)C(c2cccs2)C(C(=O)Nc2ccccc2)=C(C)N1 (configuration not stated)	L major viab 89.0
CCC(C)N(NC(C)=O)c1nc(Cl)nc(NC(C)(C)C)n1 (configuration not stated)	none
O=C(/C(=C/c1ccc(Cl)cc1)c1nc2ccccc2[nH]1)c1ccccc1	L major viab 100
CCOc1ccc(CCNC(=O)COC(=O)c2ccco2)cc1OCC	L major viab 55.9
C=CCc1ccccc1OCCNCc1ccccc1	L major viab 71
OCCNc1cc(Cl)ncn1	none (no result: Arbovirus anti, PKD1 kinase inh, L major viab)
CC1Cc2ccccc2N1C(=O)CSc1nc2c(c(=O)n(C)c(=O)n2C)n1Cc1ccccc1 (configuration not stated)	L major viab 64
CCOC(=O)Cn1nc(C)c(NC(=O)COc2ccc(OC)cc2)c1C	none (no result: Arbovirus anti, PKD1 kinase inh, L major viab)
Oc1c(C(Nc2nc3ccccc3s2)c2ccco2)ccc2cccnc12 (configuration not stated)	L major viab 100 (no result: CHOP inh)
O=C(COc1ccccc1)Nc1nc(-c2cccs2)cs1	none
Cc1cccc(C(=O)NC(=S)NNC(=O)COc2c(C)cccc2C)c1	none (no result: Rad51 HR inh)
COc1ccc(Nc2nc3c(C)cccn3c(=O)c2C=NCc2ccccc2)cc1	L major viab 63
